Test results taken from ChEMBL document CHEMBL4665898, “Semisynthetic Analogs of the Antibiotic Fidaxomicin-Design, Synthesis, and Biological Evaluation” (ACS Med Chem Lett, 2020).
Converted amounts (≈) assume the structure as drawn.

Key:
[1] = test system: Clostridioides difficile; experiment: Antibacterial activity against Clostridium difficile ATCC 43255 incubated for 46 hrs in anaerobic condition by CLSI-based broth microdilution assay; assay type: functional
[2] = test system: Clostridioides difficile; experiment: Antibacterial activity against Clostridium difficile ATCC 700057 incubated for 46 hrs in anaerobic condition by CLSI-based broth microdilution assay; assay type: functional
[3] = test system: Clostridioides difficile; experiment: Antibacterial activity against Clostridium difficile BAA-1805 incubated for 46 hrs in anaerobic condition by CLSI-based broth microdilution assay; assay type: functional
[4] = test system: Clostridioides difficile; experiment: Antibacterial activity against Clostridium difficile BAA-1875 incubated for 46 hrs in anaerobic condition by CLSI-based broth microdilution assay; assay type: functional
[5] = test system: Clostridioides difficile; experiment: Antibacterial activity against Clostridium difficile ATCC 9689 incubated for 46 hrs in anaerobic condition by CLSI-based broth microdilution assay; assay type: functional; details: ATCC 9689 = DSM 1296
[6] = test system: Clostridioides difficile; experiment: Antibacterial activity against Clostridium difficile 8260 incubated for 46 hrs in anaerobic condition by CLSI-based broth microdilution assay; assay type: functional
[7] = test system: Clostridioides difficile; experiment: Antibacterial activity against Clostridium difficile 8282 incubated for 46 hrs in anaerobic condition by CLSI-based broth microdilution assay; assay type: functional
[8] = test system: Clostridioides difficile; experiment: Antibacterial activity against Clostridium difficile 5680 incubated for 46 hrs in anaerobic condition by CLSI-based broth microdilution assay; assay type: functional
[9] = test system: Clostridioides difficile; experiment: Antibacterial activity against Clostridium difficile 8264 incubated for 46 hrs in anaerobic condition by CLSI-based broth microdilution assay; assay type: functional
[10] = test system: Clostridioides difficile; experiment: Antibacterial activity against Clostridium difficile 8290 incubated for 46 hrs in anaerobic condition by CLSI-based broth microdilution assay; assay type: functional
[11] = test system: Staphylococcus aureus; experiment: Antibacterial activity against Staphylococcus aureus ATCC 29213 incubated overnight by broth dilution method; assay type: functional
How it was run: (§1)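 Strains pre-grown overnight at 37 °C on Mueller Hinton II agar; CLSI broth dilution, inoculum about 7.5 × 10^5 CFU/well. Compounds taken from 1.0 mg/mL stocks in 50 % methanol/H2O, diluted in H2O as 2-fold series. Plates held at 37 °C overnight; MIC read visually as lowest concentration with no growth.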

[12] = test system: Bacillus subtilis; experiment: Antibacterial activity against Bacillus subtilis DSM3256 incubated overnight by broth dilution method; assay type: functional; how it was run: as §1
[13] = test system: Mycobacterium tuberculosis; experiment: Antimycobacterial activity against recombinant Mycobacterium tuberculosis H37Rv expressed in green fluorescence protein by measuring increase in fluorescence after 10 days in presence of middlebrook 7H9/OADC medium by GFP reporter gene assay; assay type: functional; details: 240 h, time 10 day
[14] = Aqueous solubility of the compound in phosphate buffer at pH 7 after 5 hrs by UHPLC analysis; assay type: physicochemical
How it was run: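 Solid added to 1.0 mL pH 7 phosphate buffer containing 50 µg/mL caffeine internal standard until saturated. Stirred 5 h at room temperature, passed through a 0.22 µm filter, then run on C18 UHPLC with a water/MeCN + 0.1 % HCOOH gradient. Analyte/IS peak-area ratio was converted to concentration using a linear calibration from MeOH standards at 50–500 µg/mL.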

Row | SMILES | MIC [1] [µg/mL] | MIC [2] [µg/mL] | MIC [3] [µg/mL] | MIC [4] [µg/mL] | MIC [5] [µg/mL] | MIC [6] [µg/mL] | MIC [7] [µg/mL] | MIC [8] [µg/mL] | MIC [9] [µg/mL] | MIC [10] [µg/mL] | MIC [11] [µg/mL] | MIC [12] [µg/mL] | MIC90 [13] [µg/mL] | solubility at 5 h [14] [µg/mL]
1 | CO[C@H]1/C=C/O[C@@]2(C)Oc3c(C)c(O)c4c(O)c(c(/C=N/N5CCN(C)CC5)c(O)c4c3C2=O)NC(=O)/C(C)=C\C=C\[C@H](C)[C@H](O)[C@@H](C)[C@@H](O)[C@@H](C)[C@H](OC(C)=O)[C@@H]1C [RIFAMPIN] | ≤ 0.015 | ≤ 0.015 | ≤ 0.015 | ≤ 0.015 | ≤ 0.015 | > 16 | > 16 | ≤ 0.015 | ≤ 0.015 | ≤ 0.015 | 0.008 (≈ 0.00972 µM) | 0.25 (≈ 0.304 µM) | – | –
2 | CCc1c(Cl)c(OCCCn2cc(CCN3CCC(N)CC3)nn2)c(Cl)c(O)c1C(=O)O[C@@H]1[C@@H](O)[C@@H](OC)[C@@H](OC/C2=C\C=C\C[C@H](O)/C(C)=C/[C@H](CC)[C@@H](O[C@@H]3OC(C)(C)[C@@H](OC(=O)C(C)C)[C@H](O)[C@@H]3O)/C(C)=C/C(C)=C/C[C@@H]([C@@H](C)O)OC2=O)O[C@H]1C | 4 (≈ 3.09 µM) | 2 (≈ 1.55 µM) | 8 (≈ 6.19 µM) | 2 (≈ 1.55 µM) | 0.5 (≈ 0.387 µM) | 4 (≈ 3.09 µM) | 1 (≈ 0.773 µM) | 8 (≈ 6.19 µM) | 8 (≈ 6.19 µM) | 4 (≈ 3.09 µM) | > 64 | > 64 | 4 | –
3 | CCc1c(Cl)c(OCC(=O)N2CCN(c3cc4c(cc3F)c(=O)c(C(=O)O)cn4C3CC3)CC2)c(Cl)c(O)c1C(=O)O[C@@H]1[C@@H](O)[C@@H](OC)[C@@H](OC/C2=C\C=C\C[C@H](O)/C(C)=C/[C@H](CC)[C@@H](O[C@@H]3OC(C)(C)[C@@H](OC(=O)C(C)C)[C@H](O)[C@@H]3O)/C(C)=C/C(C)=C/C[C@@H]([C@@H](C)O)OC2=O)O[C@H]1C | 0.03 (≈ 0.021 µM) | 0.06 (≈ 0.042 µM) | 0.12 (≈ 0.084 µM) | 0.06 (≈ 0.042 µM) | ≤ 0.015 | 0.03 (≈ 0.021 µM) | 0.03 (≈ 0.021 µM) | 0.12 (≈ 0.084 µM) | 0.12 (≈ 0.084 µM) | 0.12 (≈ 0.084 µM) | > 64 | 32 (≈ 22.4 µM) | 1 | –
4 | CCc1c(Cl)c(OCCCn2cc(CCN3CCC(N)CC3)nn2)c(Cl)c(OCCCn2cc(CCN3CCC(N)CC3)nn2)c1C(=O)O[C@@H]1[C@@H](O)[C@@H](OC)[C@@H](OC/C2=C\C=C\C[C@H](O)/C(C)=C/[C@H](CC)[C@@H](O[C@@H]3OC(C)(C)[C@@H](OC(=O)C(C)C)[C@H](O)[C@@H]3O)/C(C)=C/C(C)=C/C[C@@H]([C@@H](C)O)OC2=O)O[C@H]1C | > 16 | > 16 | > 16 | > 16 | > 16 | > 16 | > 16 | > 16 | > 16 | > 16 | > 64 | 8 (≈ 5.23 µM) | 16 | 451 (≈ 295 µM)
5 | CCc1c(Cl)c(OCC(=O)N2CCC(O)CC2)c(Cl)c(O)c1C(=O)O[C@@H]1[C@@H](O)[C@@H](OC)[C@@H](OC/C2=C\C=C\C[C@H](O)/C(C)=C/[C@H](CC)[C@@H](O[C@@H]3OC(C)(C)[C@@H](OC(=O)C(C)C)[C@H](O)[C@@H]3O)/C(C)=C/C(C)=C/C[C@@H]([C@@H](C)O)OC2=O)O[C@H]1C | – | – | – | – | – | – | – | – | – | – | – | – | – | 180 (≈ 150 µM)
6 | CCc1c(Cl)c(OCCOCCOCCOCCOCCOCCOC)c(Cl)c(OCCOCCOCCOCCOCCOCCOC)c1C(=O)O[C@@H]1[C@@H](O)[C@@H](OC)[C@@H](OC/C2=C\C=C\C[C@H](O)/C(C)=C/[C@H](CC)[C@@H](O[C@@H]3OC(C)(C)[C@@H](OC(=O)C(C)C)[C@H](O)[C@@H]3O)/C(C)=C/C(C)=C/C[C@@H]([C@@H](C)O)OC2=O)O[C@H]1C | – | – | – | – | – | – | – | – | – | – | – | – | – | 504 (≈ 312 µM)
7 | O=C(O)c1cn(C2CC2)c2cc(N3CCNCC3)c(F)cc2c1=O [CIPROFLOXACIN] | – | – | – | – | – | – | – | – | – | – | – | – | 1 | –
8 | CCc1c(Cl)c(OCCOCCOCCOCCOCCOCCOCCOCCn2cc(CN3CCN(/N=C/c4c5c(O)c6c(O)c(C)c7c(c6c4O)C(=O)[C@@](C)(O/C=C/[C@H](OC)[C@@H](C)[C@@H](OC(C)=O)[C@H](C)[C@H](O)[C@H](C)[C@@H](O)[C@@H](C)/C=C/C=C(\C)C(=O)N5)O7)CC3)nn2)c(Cl)c(O)c1C(=O)O[C@@H]1[C@@H](O)[C@@H](OC)[C@@H](OC/C2=C\C=C\C[C@H](O)/C(C)=C/[C@H](CC)[C@@H](O[C@@H]3OC(C)(C)[C@@H](OC(=O)C(C)C)[C@H](O)[C@@H]3O)/C(C)=C/C(C)=C/C[C@@H]([C@@H](C)O)OC2=O)O[C@H]1C | ≤ 0.015 | ≤ 0.015 | ≤ 0.015 | ≤ 0.015 | ≤ 0.015 | ≤ 0.015 | 4 (≈ 1.75 µM) | ≤ 0.015 | 0.03 (≈ 0.0131 µM) | 0.03 (≈ 0.0131 µM) | 4 (≈ 1.75 µM) | 4 (≈ 1.75 µM) | 0.5 | –
9 | CCc1c(Cl)c(OCCCn2cc(COCCOCCOCCOCCOCCC(=O)O)nn2)c(Cl)c(O)c1C(=O)O[C@@H]1[C@@H](O)[C@@H](OC)[C@@H](OC/C2=C\C=C\C[C@H](O)/C(C)=C/[C@H](CC)[C@@H](O[C@@H]3OC(C)(C)[C@@H](OC(=O)C(C)C)[C@H](O)[C@@H]3O)/C(C)=C/C(C)=C/C[C@@H]([C@@H](C)O)OC2=O)O[C@H]1C | – | – | – | – | – | – | – | – | – | – | – | – | – | > 2000
10 | CCc1c(Cl)c(Oc2nncnn2)c(Cl)c(Oc2nncnn2)c1C(=O)O[C@@H]1[C@@H](O)[C@@H](OC)[C@@H](OC/C2=C\C=C\C[C@H](O)/C(C)=C/[C@H](CC)[C@@H](O[C@@H]3OC(C)(C)[C@@H](OC(=O)C(C)C)[C@H](O)[C@@H]3O)/C(C)=C/C(C)=C/C[C@@H]([C@@H](C)O)OC2=O)O[C@H]1C | 0.12 (≈ 0.0985 µM) | 0.06 (≈ 0.0493 µM) | 0.25 (≈ 0.205 µM) | 0.25 (≈ 0.205 µM) | 0.03 (≈ 0.0246 µM) | 0.12 (≈ 0.0985 µM) | 0.06 (≈ 0.0493 µM) | 0.5 (≈ 0.41 µM) | 0.25 (≈ 0.205 µM) | 0.12 (≈ 0.0985 µM) | – | – | – | –
11 | CCOC(=O)COc1c(Cl)c(O)c(C(=O)O[C@@H]2[C@@H](O)[C@@H](OC)[C@@H](OC/C3=C\C=C\C[C@H](O)/C(C)=C/[C@H](CC)[C@@H](O[C@@H]4OC(C)(C)[C@@H](OC(=O)C(C)C)[C@H](O)[C@@H]4O)/C(C)=C/C(C)=C/C[C@@H]([C@@H](C)O)OC3=O)O[C@H]2C)c(CC)c1Cl | > 16 | 8 (≈ 6.99 µM) | > 16 | 8 (≈ 6.99 µM) | 2 (≈ 1.75 µM) | 16 (≈ 14 µM) | 8 (≈ 6.99 µM) | > 16 | > 16 | 16 (≈ 14 µM) | 16 (≈ 14 µM) | 32 (≈ 28 µM) | 2 | –
12 | CCOC(=O)COc1c(Cl)c(CC)c(C(=O)O[C@@H]2[C@@H](O)[C@@H](OC)[C@@H](OC/C3=C\C=C\C[C@H](O)/C(C)=C/[C@H](CC)[C@@H](O[C@@H]4OC(C)(C)[C@@H](OC(=O)C(C)C)[C@H](O)[C@@H]4O)/C(C)=C/C(C)=C/C[C@@H]([C@@H](C)O)OC3=O)O[C@H]2C)c(OCC(=O)OCC)c1Cl | > 16 | 16 (≈ 13 µM) | > 16 | 16 (≈ 13 µM) | 4 (≈ 3.25 µM) | 16 (≈ 13 µM) | 16 (≈ 13 µM) | > 16 | > 16 | 16 (≈ 13 µM) | 32 (≈ 26 µM) | 8 (≈ 6.5 µM) | 0.5 | –
13 | CCc1c(Cl)c(OCC(=O)N2CCC(O)CC2)c(Cl)c(OCC(=O)N2CCC(O)CC2)c1C(=O)O[C@@H]1[C@@H](O)[C@@H](OC)[C@@H](OC/C2=C\C=C\C[C@H](O)/C(C)=C/[C@H](CC)[C@@H](O[C@@H]3OC(C)(C)[C@@H](OC(=O)C(C)C)[C@H](O)[C@@H]3O)/C(C)=C/C(C)=C/C[C@@H]([C@@H](C)O)OC2=O)O[C@H]1C | – | – | – | – | – | – | – | – | – | – | – | – | – | 213 (≈ 159 µM)
